In ChEMBL document CHEMBL4715895, “Synthesis of erythro- B13 enantiomers and stereospecific action of full set of B13-isomers in MCF7 breast carcinoma cells: Cellular metabolism and effects on sphingolipids” (Bioorg Med Chem, 2021):

Experiments:
[1] = Drug uptake in human MCF7 cells at 1 to 10 uM after 24 hrs by HPLC-MS/MS analysis; format: ADME, cell-based; conditions: mcf7, 24 h, dose 1-10 µM
In short: (§1)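 MCF7 cells received 1, 5 or 10uM of each isomer for 1h or 24h as stated. Intracellular isomer levels were quantified by UHPLC-MS/MS of lipid extracts from cell pellets. Data are means ± st dev of triplicates.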

[2] = Drug metabolism in human MCF7 cells assessed as increase in C16-ceramide metabolite formation at 10 uM after 1 hr by UHPLC-MS/MS analysis; format: ADME, cell-based; conditions: mcf7, 1 h
In short: (§2)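 After 1h of exposure to 10uM of each isomer, MCF7 pellets were extracted. Endogenous Cn-Cer and Cn-dhCer species were quantified by UHPLC-MS/MS as pmol/nmol lipid phosphate. Results are triplicate means ± st dev versus control.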

[3] = Drug metabolism in human MCF7 cells assessed as increase in C14-ceramide metabolite formation at 10 uM after 1 hr by UHPLC-MS/MS analysis; format: ADME, cell-based; conditions: mcf7, 1 h; in short: as §2
[4] = Drug metabolism in human MCF7 cells assessed as ceramidase-mediated C16 metabolite formation at 1 to 10 uM after 24 hrs by UHPLC-MS/MS analysis; format: ADME, cell-based; conditions: mcf7, 24 h, dose 1-10 µM
[5] = Drug metabolism in human MCF7 cells assessed as reduction in endogenous sphingosine level at 1 to 10 uM after 24 hrs by UHPLC-MS/MS analysis; format: ADME, cell-based; conditions: mcf7, 24 h, dose 1-10 µM
In short: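 Isomers were applied at 1, 5 and 10uM for 24h. Endogenous Sph was measured in extracted pellet lipids by UHPLC-MS/MS (pmol/nmol lipid phosphate); the Cer/Sph ratio was also calculated. Values are triplicate means ± st dev versus control.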

[6] = tested on: MCF7; test: Antiproliferative activity against human MCF7 cells assessed as growth inhibition after 72 hrs by MTT assay; format: functional, cell-based; conditions: MCF7, 72 h
In short: (§3)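 MCF7 (RPMI 1640 with 10% FBS, 2mM L-glutamine, 37°C, 5% CO2) harvested in exponential growth, then exposed to each B13 stereoisomer for the stated time. Viable cells were quantified by MTT and expressed as % of untreated control (means ± st dev, 5 replicates). IC50 values were derived per time point.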

[7] = Drug metabolism in human MCF7 cells assessed as reduction in elevation of C26-ceramide metabolite formation at 10 uM after 1 hr by UHPLC-MS/MS analysis; format: ADME, cell-based; conditions: mcf7, 1 h; in short: as §2
[8] = tested on: MCF7; test: Antiproliferative activity against human MCF7 cells assessed as growth inhibition after 24 hrs by MTT assay; format: functional, cell-based; conditions: MCF7, 24 h; in short: as §3
[9] = Drug metabolism in human MCF7 cells assessed as ceramidase mediated C24:1 metabolite formation after 24 hrs by UHPLC-MS/MS analysis; format: ADME, cell-based; conditions: mcf7, 24 h
In short: (§4)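 Cells were treated with 10uM of each isomer for 24h, then pellets were collected and lipids extracted. C16 and C24:1 analogs were quantified by UHPLC-MS/MS as pmol/nmol lipid phosphate, referenced against standards. Values are means ± st dev of triplicates from 3 separate experiments.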

[10] = tested on: MCF7; test: Antiproliferative activity against human MCF7 cells assessed as growth inhibition after 48 hrs by MTT assay; format: functional, cell-based; conditions: MCF7, 48 h
[11] = Drug uptake in human MCF7 cells at 1 to 10 uM after 1 hr by HPLC-MS/MS analysis; format: ADME, cell-based; conditions: mcf7, 1 h, dose 1-10 µM; in short: as §1
[12] = Drug metabolism in human MCF7 cells assessed as ceramidase mediated C16 metabolite formation after 24 hrs by UHPLC-MS/MS analysis; format: ADME, cell-based; conditions: mcf7, 24 h; in short: as §4
[13] = Drug metabolism in human MCF7 cells assessed as increase in C24:1-dihydroceramide elevation at 10 uM after 1 hr by UHPLC-MS/MS analysis; format: ADME, cell-based; conditions: mcf7, 1 h; in short: as §2
[14] = Drug metabolism in human MCF7 cells assessed as increase in C24-dihydroceramide elevation at 10 uM after 1 hr by UHPLC-MS/MS analysis; format: ADME, cell-based; conditions: mcf7, 1 h; in short: as §2
[15] = Drug metabolism in human MCF7 cells assessed as increase in C26:1-dihydroceramide elevation at 10 uM after 1 hr by UHPLC-MS/MS analysis; format: ADME, cell-based; conditions: mcf7, 1 h; in short: as §2
[16] = Drugmetabolism in human MCF7 cells assessed as formation of phosphorylated free sphingoid base at 1 to 10 uM after 24 hrs by UHPLC-MS/MS analysis; format: ADME, cell-based; conditions: mcf7, 24 h, dose 1-10 µM
[17] = Drug metabolism in human MCF7 cells assessed as elevation of =<C18-ceramide metabolite at 10 uM after 24 hr by UHPLC-MS/MS analysis; format: ADME, cell-based; conditions: mcf7, 24 h
In short: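 Each isomer was given at 10uM to MCF7 cells for 24h. Lipid extracts of the cell pellets were profiled by UHPLC-MS/MS for Cn-Cer species, normalized to lipid phosphate (pmol/nmol). Data are means ± st dev of triplicates, compared with vehicle control (p<0.05).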

[18] = Drug metabolism in human MCF7 cells assessed as increase in C26-dihydroceramide elevation at 10 uM after 1 hr by UHPLC-MS/MS analysis; format: ADME, cell-based; conditions: mcf7, 1 h; in short: as §2

Drug uptake [1]	Drug metabolism [2]	Drug metabolism [3]	Drug metabolism [4]	Drug metabolism [5]	IC50 [6]	Drug metabolism [7]	IC50 [8]	Drug metabolism [9]	IC50 [10]	Drug uptake [11]	Drug metabolism [12]	Drug metabolism [13]	Drug metabolism [14]	Drug metabolism [15]	Drug metabolism [16]	Drug metabolism [17]	Drug metabolism [18]	SMILES
Active	Metabolite_Detected	Metabolite_Detected	Metabolite_Detected	Metabolite_Detected	37 µM	Metabolite_Detected	42.3 µM	Metabolite_Detected	35.6 µM	Active	Metabolite_Detected							CCCCCCCCCCCCCC(=O)N[C@H](CO)[C@H](O)c1ccc([N+](=O)[O-])cc1
Active			Metabolite_Detected	Metabolite_Detected	46.6 µM		54.1 µM	Metabolite_Detected	43.6 µM	Active	Metabolite_Detected							CCCCCCCCCCCCCC(=O)N[C@@H](CO)[C@@H](O)c1ccc([N+](=O)[O-])cc1
Not Active			Metabolite_Detected		9.39 µM		10.2 µM	Metabolite_Detected	8.08 µM	Active	Metabolite_Detected	Metabolite_Detected	Metabolite_Detected	Metabolite_Detected	Metabolite_Detected	Metabolite_Detected	Metabolite_Detected	CCCCCCCCCCCCCC(=O)N[C@@H](CO)[C@H](O)c1ccc([N+](=O)[O-])cc1
Active			Metabolite_Detected	Metabolite_Detected	13.5 µM		18 µM	Metabolite_Detected	13.1 µM	Active	Metabolite_Detected							CCCCCCCCCCCCCC(=O)N[C@H](CO)[C@@H](O)c1ccc([N+](=O)[O-])cc1
